In ChEMBL document CHEMBL1122270, “N-(4-substituted-thiazolyl)oxamic acid derivatives, a new series of potent, orally active antiallergy agents” (1983):

Legend:
Format in all cases: functional
Rattus norvegicus [1] = assay: Antiallergic activity by rat passive cutaneous anaphylaxis (PCA) assay when administered perorally; value ranges between (2.9-15.4); details: po
Procedure, shortened: (§1)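 Rats were passively sensitized intradermally with diluted reaginic anti-ovalbumin serum 24 h before challenge. Compound was suspended in 1% acacia and dosed by oral feeding needle at 1 mL/kg. After 20-30 min, rats were challenged with 0.02 mg ovalbumin in 0.5 mL 2% Evans Blue. Blued areas were measured 30 min after challenge. Six rats per dose; ED50 is 50% area reduction from control, with 95% confidence limits.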

Rattus norvegicus [2] = assay: Antiallergic activity by rat passive cutaneous anaphylaxis (PCA) assay when administered iv.;value ranges between (0.2-1.8.)
Procedure, shortened: (§2)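 Male rats sensitized by id injection of diluted rat anti-ovalbumin reaginic serum (0.1 mL each side of shaved back). 24 h later, compound in saline was mixed with 5 mg ovalbumin in 0.5 mL 2% Evans Blue and given iv at 1 mL/kg. Blued-spot diameters were read 30 min later. Six rats per group; ED50 is 50% area reduction versus control, with 95% confidence limits.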

Rattus norvegicus [3] = assay: Antiallergic activity by rat passive cutaneous anaphylaxis (PCA) assay when administered per orally.;value ranges between (1.0-4.1.); details: po; procedure, shortened: as §1
Rattus norvegicus [4] = assay: Antiallergic activity by rat passive cutaneous anaphylaxis (PCA) assay when administered iv.;value ranges between (0.06-0.4); procedure, shortened: as §2
Rattus norvegicus [5] = assay: antiallergic activity by rat passive cutaneous anaphylaxis (PCA) assay when administered iv; procedure, shortened: as §2
Rattus norvegicus [6] = assay: Antiallergic activity by rat passive cutaneous anaphylaxis (PCA) assay when administered perorally.; details: po; procedure, shortened: as §1
Rattus norvegicus [7] = assay: Antiallergic activity by rat passive cutaneous anaphylaxis (PCA) assay when administered per orally;value ranges between (1.5-9.0).; details: po; procedure, shortened: as §1
Rattus norvegicus [8] = assay: Antiallergic activity by rat passive cutaneous anaphylaxis (PCA) assay when administered per orally;value ranges between (0.32-1.04); details: po; procedure, shortened: as §1
Rattus norvegicus [9] = assay: Antiallergic activity by rat passive cutaneous anaphylaxis (PCA) assay when administered iv;value ranges between 0.02-0.07; procedure, shortened: as §2
Rattus norvegicus [10] = assay: Antiallergic activity by rat passive cutaneous anaphylaxis (PCA) assay when administered per orally;value ranges between (2.0-5.0.); details: po; procedure, shortened: as §1

`NCCO.O=C(O)C(=O)Nc1nc(-c2ccccc2O)cs1` was tested. Which ED50 (Rattus norvegicus [1]) did it give?
The ED50 was 6.7 mg/kg.

And the ED50 (Rattus norvegicus [2])?
The ED50 was 0.62 mg/kg.

How did the ED50 (Rattus norvegicus [3]) turn out when `COc1cccc(-c2csc(NC(=O)C(=O)O)n2)c1` was run?
Its ED50 is 2.1 mg/kg.

And the ED50 (Rattus norvegicus [4])?
The ED50 was 0.16 mg/kg.

Which results are given for `O=C(O)C(=O)Nc1nc(-c2ccccc2)cs1`?
ED50 (Rattus norvegicus [5]): > 3 mg/kg; ED50 (Rattus norvegicus [6]): ~1 mg/kg

With `CCOC(=O)C(=O)Nc1nc(-c2ccc(O)cc2C)cs1` as the compound, how does the ED50 (Rattus norvegicus [7]) read?
The ED50 was 3.7 mg/kg.

`NCCO.O=C(O)C(=O)Nc1nc(-c2ccc3c(c2)OCCO3)cs1` was tested. Which ED50 (Rattus norvegicus [8]) did it give?
Its ED50 is 0.6 mg/kg.

And the ED50 (Rattus norvegicus [9])?
Its ED50 is 0.039 mg/kg.

With `CCOC(=O)C(=O)Nc1nc(-c2ccc(N3CCCCC3)cc2)cs1` as the compound, how does the ED50 (Rattus norvegicus [10]) read?
The ED50 was 3.2 mg/kg.
